In the library only some 2.3% were active in any assay of this set; here they are far more common.
PLCg1 inh = PLC-gamma1 enzyme inhibitors, primary screen, biochemical, fluorescence, purified enzyme; 1-phosphatidylinositol 4,5-bisphosphate phosphodiesterase gamma-1 (Homo sapiens), P19174; fluorogenic substrate; inhibition, % at 12.2 µM; 0.84% of 370,000 active
DDE Tn6 FP inh = inhibitors of Tn6 peptide binding to fibrin DD(E), primary screen, biochemical, fluorescence polarization, human fibrin, Tn6 probe; Fibrinogen beta chain (Homo sapiens), P02675; Fibrin DD(E) TRITC-Tn6 fluorescence polarization displacement; inhibition, % at 8.3 µM; 0.21% of 370,000 active; AID 720509, 2013;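 active means inhibition above a per-campaign cutoff: mean of compounds within control limits plus 3 SD, cut at about 15% in these data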;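 further: 0% = median of all compound wells on the plate and 100% = blocking peptide control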
ADAM17 inh = ADAM17 inhibitors, primary screen, biochemical, QFRET. inhibition, % at 6.95 µM. Disintegrin and metalloproteinase domain-containing protein 17 (Homo sapiens), P78536. AID 720648, 2013. recombinant ADAM17, EDANS/DABCYL FRET peptide cleavage. 0.83% of 370,000 active;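 active means inhibition above the mean of compounds lying between control limits plus 3 SD, set per campaign, cut at about 8.5% in these data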;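 further: 0% = DMSO-only wells as the low control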
Target sequence (P78536 215-824 limits assumed): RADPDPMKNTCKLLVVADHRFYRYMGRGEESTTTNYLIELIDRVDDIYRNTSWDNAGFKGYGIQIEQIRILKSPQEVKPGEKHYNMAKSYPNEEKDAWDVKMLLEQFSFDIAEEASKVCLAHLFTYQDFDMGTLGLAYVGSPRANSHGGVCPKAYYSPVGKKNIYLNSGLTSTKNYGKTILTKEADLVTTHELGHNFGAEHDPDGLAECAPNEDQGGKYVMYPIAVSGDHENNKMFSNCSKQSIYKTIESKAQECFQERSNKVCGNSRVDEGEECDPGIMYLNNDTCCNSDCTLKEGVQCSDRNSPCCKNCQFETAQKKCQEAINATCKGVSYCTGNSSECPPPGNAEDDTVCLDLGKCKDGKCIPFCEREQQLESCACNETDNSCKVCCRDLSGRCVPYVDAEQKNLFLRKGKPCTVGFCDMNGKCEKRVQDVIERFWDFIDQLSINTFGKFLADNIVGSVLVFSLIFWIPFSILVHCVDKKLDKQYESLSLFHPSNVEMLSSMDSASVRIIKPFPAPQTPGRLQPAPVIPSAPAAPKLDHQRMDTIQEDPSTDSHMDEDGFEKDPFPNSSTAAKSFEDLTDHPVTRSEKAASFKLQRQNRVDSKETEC
ADAM10 inh = human ADAM10 inhibitors, primary screen, biochemical, QFRET, HTS; AID 720582, 2013; inhibition, % at 7 µM; recombinant ADAM10, EDANS/DABCYL FRET peptide cleavage, 3 h; Disintegrin and metalloproteinase domain-containing protein 10 (Homo sapiens), O14672; 0.62% of 370,000 active;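 active means inhibition above a per-campaign cutoff equal to the mean of compounds falling between control-based bounds plus 3 SD, cut at about 20% in these data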;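 further: 0% = DMSO wells while the 100% control is not disclosed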
DDE Tn7 FP inh = inhibitors of Tn7 peptide binding to fibrin DD(E), primary screen, biochemical, fluorescence polarization, human fibrin, Tn7 probe. FP displacement of FITC-Tn7 peptide from fibrin DD(E); 0% = median of compound wells per plate. inhibition, % at 8.3 µM. 0.13% of 370,000 active. AID 720508, 2013;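 active means inhibition above the mean of compounds falling within the control limits plus 3 SD of them, cut at about 14% in these data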;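 further: 0% = plate median of compound wells and 100% = 10 µM Aha-Tn7 peptide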
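Measure: % inhibition scaled between sample-field median and high-control FP; Test system: human fibrin DD(E); Quantity: 2 µM final DD(E) protein; Doses: one dose, 8.3 µM nominal; Schedule: compound with protein 10 min, then 3 h after probe, room temperature; Detection: fluorescence polarization; Medium: Tris buffer with calcium and detergent, pH 7.8.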
PLC-beta3 inh = human PLC-beta3 inhibitors, primary screen, biochemical, fluorescence; 1-phosphatidylinositol 4,5-bisphosphate phosphodiesterase beta-3 (Homo sapiens), Q01970; Purified PLC-beta3, fluorogenic substrate; 0.18% of 370,000 active; inhibition, % at 12.2 µM; in the data active means inhibition above about 11%;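 further: 0% = median of compound wells on plate and 100% = full blocker control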
PLCg1 ctr = PLC-gamma1 enzyme inhibitors, counter-screen for PLC-beta3 inhibitor project, biochemical, fluorescence; AID 743258, 2014; shares compounds with PLCg1 inh; 3.1% of 3,300 active; inhibition, % at 12.3 µM; purified PLC-gamma1, fluorogenic substrate
PLCbeta3 conf = PLC-beta3 inhibitor confirmation, biochemical, fluorescence, purified enzyme | 1% of 3,300 active | fluorogenic substrate fluorescence | AID 743261, 2014 | shares compounds with PLCg1 inh | inhibition, % at 12.3 µM; in the data active means inhibition above about 11%
The depositor's hits bear a star; / = not tested or not shown. Unless noted, no stated cut-off is given here; in the data, active means inhibition above about 9.5%; inactive means the rest.

SMILES	PLCg1 inh	DDE Tn6 FP inh	ADAM17 inh	ADAM10 inh	DDE Tn7 FP inh	PLC-beta3 inh	PLCg1 ctr	PLCbeta3 conf
CCCCNC(=O)C1CC(=O)N(C2CCCC2)C1 (centres undefined)	12*	3	-4	-1	2	0	-5	-3
COc1ccccc1COCC(O)CN1CCN(S(=O)(=O)c2cccc(F)c2)CC1 (centres undefined)	15*	3	8	-8	-5	0	-2	2
Cc1ccnc(Sc2ccc([N+](=O)[O-])cc2[N+](=O)[O-])n1	6	7	-3	4	3	6	/	/
COC(=O)CSC1=C(C#N)C(=O)NC2(CCCCC2)S1	16*	-8	6	3	-4	9	-6	-7
Cc1cccc(-c2cccc3c4c([nH]c23)[C@@H]2C[C@H](N(C)C(=O)c3cccc(Cl)c3)[C@H]([C@H](C)O)CN2CC4)c1	-39	7	-7	-19	0	-60	/	/
N/C(=N\O)c1ccc(N2CCN(c3ncccc3C(F)(F)F)CC2)nc1	5	1	1	-2	0	-5	/	/
Cc1cccc(N=C2NC(=O)/C(=C/c3cccn3C)S2)c1	-1	1	-2	-3	-1	-9	/	/
Cc1ccc(NC(=O)COc2ccccc2)cc1S(=O)(=O)N1CCCCC1	0	0	2	-7	4	-4	/	/
O=C(NC1CCCCCCC1)c1ccco1	11*	-6	4	2	4	8	-1	1
Cc1cc(-n2c(C)cc(C(=O)CSc3nnc4sc5ccccc5n34)c2C)no1	4	8	4	7	3	11*	-5	-3
O=C(Nc1ccccc1C(F)(F)F)OCCN1C(=O)CCC12CCC(c1ccccc1)CC2 (centres undefined)	2	-1	0	5	10	0	/	/
Cc1ccc(Cn2nnc3c2-c2ccccc2S(=O)(=O)N(C(C)(C)C)C3)cc1	-1	8	-1	1	3	1	/	/
CCCCCN1CCCCC(NC(=O)c2ccc(F)c(F)c2)C1=O (centres undefined)	-2	-2	-6	-6	2	1	/	/
CCOc1ccccc1C(=O)NCC(=O)NCCc1ccc(S(N)(=O)=O)cc1	10.0*	-1	2	17	-1	2	-6	-1
COc1ccc(-c2nnc(SCC(=O)NCc3cccs3)n2CC(C)C)cc1	10*	-2	3	12	7	9	-3	1
CCn1c2ccccc2c2cc(NC(=O)CSc3nnc(-c4ccccc4)o3)ccc21	2	3	2	6	-1	3	/	/
CC(C)(C)OC(=O)NCc1ccc(NC(=O)c2nc[nH]c2C(=O)N[C@@H](Cc2ccccc2)C(=O)OCc2ccccc2)cc1	1	-5	3	14	-3	0	/	/
OC(COC1CCCCC1)CN1CCN(c2ccccc2)CC1 (centres undefined)	13*	6	3	9	-1	6	-7	-3
Oc1ccc2[nH]cc(CCc3ccccc3)c2c1-c1ccccc1	-2	0	3	3	0	-6	/	/
COc1ccc2c(c1)CN1CN(Cc3ccccc3)S(=O)(=O)CC21 (centres undefined)	-11	3	-7	-24	4	-15	/	/
O=C(/C=C/c1ccco1)NC(=S)Nc1cccc(C(=O)O)c1	19*	4	-2	-8	-10	-12	19*	-6
O=C(Nc1ccc(Cl)c([N+](=O)[O-])c1)c1cnccn1	0	-1	-2	-4	-5	-3	/	/
O=[N+]([O-])c1ccccc1N/N=C/c1c[nH]c2ccccc12	5	1	-2	-3	1	1	/	/
O=C(Nc1cccc(Cl)c1)OCCN1CCCC12CCC(c1ccccc1)CC2 (centres undefined)	-3	1	1	2	-3	-3	/	/
Cc1cnn(-c2cc(N/N=C/c3ccccc3F)ncn2)c1	12*	2	5	7	-2	5	-7	-3
SMILES	PLCg1 inh	DDE Tn6 FP inh	ADAM17 inh	ADAM10 inh	DDE Tn7 FP inh	PLC-beta3 inh	PLCg1 ctr	PLCbeta3 conf
CN(CC#Cc1ccccc1)C(N)=NC(=O)/C=C/c1cccc(C(F)(F)F)c1	-3	1	-3	-2	4	-6	/	/
O=C(CNC(=O)c1cnccn1)Nc1ccc(F)c(F)c1F	11*	3	4	8	-16	5	-3	2
COc1cccc(OCc2nnc(SCC(=O)N3c4ccccc4Sc4ccc(Cl)cc43)o2)c1	8	-1	7	9	-4	5	/	/
Cc1cc(C)n(CC(=O)NNC(=O)C2CC(=O)N(Cc3ccccc3Cl)C2)n1 (centres undefined)	12*	-7	-1	4	-1	0	-4	1
CCCCCn1nnnc1C1(C)CCCCC(=O)N1Cc1ccco1 (centres undefined)	1	0	-1	-1	4	-1	/	/
C#CCCCN([C@@H](CC(C)C)C(=O)OC)S(=O)(=O)c1ccc(F)cc1Br	-2	-4	1	5	-1	0	/	/
CCC(C)c1ccccc1NS(=O)(=O)c1cnn(CC)c1 (centres undefined)	9.8*	-1	2	9	3	4	-2	1
CCC(Cc1ccccc1)NC(=O)C1CCN(S(=O)(=O)c2ccc3c(c2)CC(C)N3C(C)=O)CC1 (centres undefined)	12*	8	2	10	-9	5	1	-2
CCC(CC)c1nnc(NC(=O)C23CC4CC(CC(NC(C)=O)(C4)C2)C3)s1	4	-4	1	0	-3	-5	/	/
O=C(NCCCN1CCOCC1)c1cccnc1	-2	8	-1	-3	-3	0	/	/

Screens: PubChem BioAssay, The Scripps Research Institute Molecular Screening Center
